Key:
[1] = test system: Raji; assay: Survival of Raji cells at 0.32 nmol by trypan blue staining method; type: functional, Homo sapiens
How it was run: (§1)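 Raji cells (EBV genome-carrying, non-producer) grown to 10⁶ cells/mL, centrifuged, resuspended in RPMI 1640 with 10% FCS, 4 mM n-butyric acid and 32 pmol TPA (20 ng/mL), plus test compound in DMSO (32, 16, 3.2 or 0.32 nmol; 1000–10 mol ratio/TPA). Incubated 37 °C, 48 h; viability counted by hemocytometer with Trypan Blue; ≥60% survival required.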

[2] = test system: Raji; assay: Survival of Raji cells at 16 nmol by trypan blue staining method; type: functional, Homo sapiens; how it was run: as §1
[3] = test system: Human gammaherpesvirus 4; assay: TPA-induced EBV early antigen activation in Raji cells at 16 nmol relative to control
[4] = test system: Human gammaherpesvirus 4; assay: TPA-induced EBV early antigen activation in Raji cells at 32 nmol relative to control
[5] = test system: Raji; assay: Survival of Raji cells at 32 nmol by trypan blue staining method; type: functional, Homo sapiens; how it was run: as §1
[6] = species on record: Mus musculus; assay: Inhibition of TPA-induced skin tumor in SENCAR mouse assessed as reduction of skin papilloma at 85 nmol after 20 weeks; type: functional; set-up: scale not given: the % may be the effect or the level left
[7] = test system: Raji; assay: Survival of Raji cells at 3.2 nmol by trypan blue staining method; type: functional, Homo sapiens; how it was run: as §1
[8] = test system: Human gammaherpesvirus 4; assay: TPA-induced EBV early antigen activation in Raji cells at 0.32 nmol relative to control
[9] = test system: Human gammaherpesvirus 4; assay: TPA-induced EBV early antigen activation in Raji cells at 3.2 nmol relative to control

SMILES | Survival [1] | Survival [2] | EBV-EA activation [3] | EBV-EA activation [4] | Survival [5] | Activity [6] | Survival [7] | EBV-EA activation [8] | EBV-EA activation [9]
COc1c(C/C=C/c2ccccc2)ccc(OCC=C(C)C)c1OCC=C(C)C | >80% | >80% | 22.6% | 0% | 70% | 30% | >80% | 88.9% | 64.5%
COc1ccc(C/C=C/c2ccccc2)c(O)c1OCC=C(C)C | >80% | >80% | 30.6% | 0% | 70% |  | >80% | 90.8% | 65.6%
COc1c(C/C=C/c2ccccc2)ccc(OCC=C(C)C)c1OC | >80% | >80% | 29.8% | 0% | 70% |  | >80% | 91.5% | 68.2%
COc1c(O)ccc(C/C=C/c2ccccc2)c1OC | >80% | >80% | 44.3% | 12.5% | 60% |  | >80% | 100% | 74%
COc1cc(/C=C/Cc2ccc(O)c(O)c2OC)ccc1OC(C)=O | >80% | >80% | 36.1% | 9.4% | 60% |  | >80% | 100% | 74%
COc1cc(/C=C/C(=O)CC(=O)/C=C/c2ccc(O)c(OC)c2)ccc1O [CURCUMIN] | >80% | >80% | 22.8% | 0% | 60% |  | >80% | 100% | 81.7%
COc1ccc(C/C=C/c2ccccc2)c(O)c1O | >80% | >80% | 42.5% | 10.8% | 60% |  | >80% | 100% | 71.5%
COc1ccc(C/C=C/c2ccccc2)c(OCC=C(C)C)c1O | >80% | >80% | 27.6% | 0% | 70% |  | >80% | 90.6% | 64.5%
COc1cccc(O)c1C/C=C/c1ccccc1 | >80% | >80% | 43.7% | 18.3% | 60% |  | >80% | 100% | 70.5%
COc1ccc(C/C=C/c2ccccc2)c(O)c1OC | >80% | >80% | 45.5% | 13.3% | 60% |  | >80% | 100% | 76.2%
COc1cccc(OCC=C(C)C)c1C/C=C/c1ccccc1 | >80% | >80% | 30.8% | 0% | 70% |  | >80% | 92.7% | 68.9%
COc1ccc(C/C=C/c2ccccc2)c(OCC=C(C)C)c1OCC=C(C)C | >80% | >80% | 24.6% | 0% | 70% |  | >80% | 88.6% | 62.2%
COc1cc(/C=C/Cc2ccc(OC)c(O)c2O)ccc1OC(C)=O | >80% | >80% | 37.6% | 10% | 60% |  | >80% | 100% | 74.6%
COc1cc(/C=C/Cc2ccc(OC)c(OCC=C(C)C)c2OCC=C(C)C)ccc1OCC=C(C)C | >80% | >80% | 23.6% | 0% | 70% |  | >80% | 83.3% | 61.5%

Reference: ChEMBL document CHEMBL1147206, “Synthetic cinnamylphenol derivatives as cancer chemopreventive agents” (2007)
